Source: ChEMBL document CHEMBL2177030
Calls of active or inactive are those of the source. No cut-off for these calls is given here.

Columns and labels:
[1] = target: T1, Cutinase 1 (Fusarium vanettenii) (UniProt P00590); experiment: Inhibition of Fusarium solani pisi cutinase pre-incubated for 30 mins with enzyme before substrate addition by pH-stat technique
T1 sequence (whole entry): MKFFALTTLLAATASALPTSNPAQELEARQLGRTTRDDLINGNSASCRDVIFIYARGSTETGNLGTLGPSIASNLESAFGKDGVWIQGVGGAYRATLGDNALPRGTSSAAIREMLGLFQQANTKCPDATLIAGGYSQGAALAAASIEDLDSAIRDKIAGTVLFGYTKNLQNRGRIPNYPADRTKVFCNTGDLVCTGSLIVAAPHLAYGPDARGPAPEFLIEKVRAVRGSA
Procedure, shortened: (§1)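 Cutinase was preincubated for 30 min at 25 °C in 2 mM NaTDC, substrate absent, at inhibitor molar excess xI 2, 4, 20, 40 or 100. Residual activity was measured by pH-stat at 37 °C on TC4 emulsion at pH 8.0 with 0.25 mM NaTDC. xI50 is the molar excess giving 50% activity. Isopropanol controls were run. At least duplicate.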

[2] = target: T2, Pancreatic triacylglycerol lipase (Homo sapiens) (UniProt P16233); experiment: Inhibition of human recombinant pancreatic lipase expressed in Pichia pastoris at 200 molar excess compound concentration pre-incubated for 2 hrs with enzyme before substrate addition by pH-stat technique
T2 sequence (whole entry): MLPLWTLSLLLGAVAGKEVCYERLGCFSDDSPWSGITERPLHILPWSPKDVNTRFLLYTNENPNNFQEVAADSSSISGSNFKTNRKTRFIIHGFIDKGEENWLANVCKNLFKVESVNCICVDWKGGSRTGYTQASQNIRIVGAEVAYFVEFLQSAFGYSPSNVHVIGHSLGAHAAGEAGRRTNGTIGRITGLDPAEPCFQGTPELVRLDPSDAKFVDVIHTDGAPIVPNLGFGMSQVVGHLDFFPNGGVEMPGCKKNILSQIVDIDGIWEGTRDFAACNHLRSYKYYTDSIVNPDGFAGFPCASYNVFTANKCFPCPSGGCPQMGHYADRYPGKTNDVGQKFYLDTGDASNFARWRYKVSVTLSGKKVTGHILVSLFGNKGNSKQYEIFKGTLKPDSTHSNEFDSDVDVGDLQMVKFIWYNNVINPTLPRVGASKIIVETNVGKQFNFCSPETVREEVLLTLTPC

[3] = target: T3, Pancreatic lipase-related protein 2 (Cavia porcellus) (UniProt P81139); experiment: Inhibition of guinea pig recombinant PLRP2 expressed in Aspergillus oryzae at 200 molar excess compound concentration pre-incubated for 2 hrs with enzyme before substrate addition by pH-stat technique
T3 sequence (whole entry): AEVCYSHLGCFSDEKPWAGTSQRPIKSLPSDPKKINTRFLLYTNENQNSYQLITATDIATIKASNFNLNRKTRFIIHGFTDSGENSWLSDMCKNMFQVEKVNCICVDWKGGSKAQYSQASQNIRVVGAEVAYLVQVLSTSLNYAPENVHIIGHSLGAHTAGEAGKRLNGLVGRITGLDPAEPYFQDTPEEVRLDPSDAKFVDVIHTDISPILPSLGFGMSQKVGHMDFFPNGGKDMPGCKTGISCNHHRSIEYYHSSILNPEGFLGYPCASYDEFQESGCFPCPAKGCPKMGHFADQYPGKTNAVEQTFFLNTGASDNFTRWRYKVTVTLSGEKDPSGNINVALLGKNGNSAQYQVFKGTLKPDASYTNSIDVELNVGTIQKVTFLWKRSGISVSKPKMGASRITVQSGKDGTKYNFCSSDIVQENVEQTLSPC

[4] = target: T1, Cutinase 1 (Fusarium vanettenii); experiment: Inhibition of Fusarium solani pisi cutinase assessed as residual enzyme activity pre-incubated for 30 mins with enzyme before substrate addition by pH-stat technique; procedure, shortened: as §1
[5] = target: T4, Gastric triacylglycerol lipase (Canis lupus familiaris) (UniProt P80035); experiment: Inhibition of dog recombinant gastric lipase expressed in transgenic maize at 200 molar excess compound concentration pre-incubated for 2 hrs with enzyme before substrate addition by pH-stat technique; type: single protein; details: Stomach
T4 sequence (whole entry): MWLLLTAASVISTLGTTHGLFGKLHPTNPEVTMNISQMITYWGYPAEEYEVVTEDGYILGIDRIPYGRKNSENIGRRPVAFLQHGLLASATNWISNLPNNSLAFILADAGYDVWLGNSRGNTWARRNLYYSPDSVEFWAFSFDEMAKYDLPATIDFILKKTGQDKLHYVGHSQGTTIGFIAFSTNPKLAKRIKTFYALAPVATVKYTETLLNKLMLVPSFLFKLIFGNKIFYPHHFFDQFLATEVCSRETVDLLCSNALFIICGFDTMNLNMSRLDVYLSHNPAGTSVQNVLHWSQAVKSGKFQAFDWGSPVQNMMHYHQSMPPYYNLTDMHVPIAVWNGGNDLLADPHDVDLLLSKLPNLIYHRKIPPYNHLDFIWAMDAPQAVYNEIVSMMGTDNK

[6] = target: T1, Cutinase 1 (Fusarium vanettenii); experiment: Inhibition of Fusarium solani pisi cutinase assessed as half inactivation time pre-incubated with enzyme before substrate addition by pH-stat technique
Procedure, shortened: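 Cutinase was preincubated at 25 °C with inhibitor at xI 4 in 2 mM NaTDC for 1 h. Residual activity was sampled at intervals by pH-stat at 37 °C on TC4 emulsion in 2.5 mM Tris-HCl pH 8.0, 150 mM NaCl, 0.25 mM NaTDC. t1/2 was taken from the time course. Runs were done at least in duplicate.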

[7] = system: Mycobacterium tuberculosis; experiment: Inhibition of Mycobacterium tuberculosis LipY at 40 molar excess compound concentration pre-incubated for 30 mins with enzyme before substrate addition by pH-stat technique
[8] = target: Monoacylglycerol lipase (Mycobacterium tuberculosis H37Rv) (UniProt O07427); experiment: Inhibition of Mycobacterium tuberculosis Rv0183 pre-incubated for 30 mins with enzyme before substrate addition by pH-stat technique
Sequence of Monoacylglycerol lipase (Mycobacterium tuberculosis H37Rv) (O07427 whole entry): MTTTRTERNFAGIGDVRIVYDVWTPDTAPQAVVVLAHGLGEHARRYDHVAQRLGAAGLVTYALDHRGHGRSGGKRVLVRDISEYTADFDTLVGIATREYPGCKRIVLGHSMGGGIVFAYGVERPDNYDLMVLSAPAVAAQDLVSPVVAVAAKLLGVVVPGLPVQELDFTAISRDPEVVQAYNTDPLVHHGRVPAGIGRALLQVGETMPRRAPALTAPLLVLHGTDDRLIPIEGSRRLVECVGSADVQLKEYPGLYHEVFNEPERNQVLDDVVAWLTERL
Procedure, shortened: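 Rv0183 was preincubated 30 min at 25 °C without NaTDC at inhibitor molar excess 2, 4, 20, 40 or 100. Residual monoglyceride lipase activity was measured by pH-stat at 37 °C with MC18 emulsion, pH 8.0, 3 mM NaTDC. xI50 was read from the residual-activity curve. Solvent controls were run. At least duplicate.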

SMILES: CO[P@]1(=O)OC[C@H]2COC(=O)C2=C(C)O1 (racemic)
- XI50 [1]: 0.96 molar excess
- inhibition [2]: inactive
- inhibition [3]: inactive
- Activity [4]: 6%
- inhibition [5]: inactive
- T1/2 [6]: 10.8 s
- inhibition [7]: 14%
- XI50 [8]: 5.22 molar excess
